Source: PubChem BioAssay (several laboratories)
NR2E3 ag-1: activates human photoreceptor nuclear receptor NR2E3; Q9Y5X4; GST-NR2E3/biotin-RetCOR TR-FRET, 1536-well; inhibition of corepressor binding, % at 4.78 µM; 0.12% of 320,000 active; AID 2300;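 active = percent inhibition above the cutoff of mean plus 3 SD of all tested compounds, set per screening campaign, cut at about 20% in these data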;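 also: 0% = DMSO wells and 100% = biotin wells as full block of FRET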
Target sequence (Q9Y5X4 whole entry, looked up): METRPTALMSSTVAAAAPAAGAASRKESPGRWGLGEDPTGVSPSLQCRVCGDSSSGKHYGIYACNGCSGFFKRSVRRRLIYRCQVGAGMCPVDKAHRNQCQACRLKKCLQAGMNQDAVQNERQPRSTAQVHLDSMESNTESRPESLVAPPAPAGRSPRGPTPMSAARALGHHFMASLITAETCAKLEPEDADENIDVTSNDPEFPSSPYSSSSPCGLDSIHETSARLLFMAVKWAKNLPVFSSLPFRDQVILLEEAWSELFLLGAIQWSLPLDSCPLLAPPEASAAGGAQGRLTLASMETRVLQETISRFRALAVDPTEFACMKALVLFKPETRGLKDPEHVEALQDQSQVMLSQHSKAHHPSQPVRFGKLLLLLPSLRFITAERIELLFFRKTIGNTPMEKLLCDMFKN
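Material – GST-tagged NR2E3 plus biotinylated RetCOR corepressor · Quantity – NR2E3 fusion 1.35 nM · Times – 5 h incubation at 4 °C · Medium – pH 7.5 Tris-based buffer · Technique – TR-FRET, Eu(K)-anti-GST donor, streptavidin-D2 acceptor, ex 340, em 617/671 nm · Benchmarks – high control biotin, low control 0.6% DMSO · Format – 1536-well plates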
Myeloid diff MLP: myeloid differentiation induction | ER-HoxA9 myeloid progenitors, lysozyme-GFP differentiation, flow cytometry | calls only at 10 µM | 1% of 360,000 active | AID 624256;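 active = normalized GFP-positive differentiation at or above the plate's own cutoff, the solvent-only control mean plus 3 SD; inconclusive = no clear call, values can overlap the other calls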;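 also: cells exposed to compound for four days before flow analysis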
T cell HTS: T cell immune modulators affecting CD8 T cell-vesicle binding | AID 2052 | 2C CD8+ T cell-vesicle binding, flow cytometry; active compounds read low | 0.068% of 330,000 active | response (vesicle binding), % at 7 µM;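 active = response, share of CD8 T cells binding vesicles, and their 90th percentile fluorescence all below set limits, cut at about 80% in these data, passing the limit was not always enough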;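 also: values below 100% mean blocked vesicle binding to the CD8+ T cells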
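Assay system: 2C TCR transgenic mouse naive CD8+ T cells, MACS-purified | Read-out: CD8+ gate FL2 mean fluorescence as % of same-row positive control | Signal: High-throughput flow cytometry with anti-B7-1 and anti-CD8 staining | Timing: Binding step 1.5 h, 37 °C, antibody labelling 20 min, ice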
NR2E3 ag-2: activates human NR2E3 receptor. 0.35% of 360,000 active. inhibition of corepressor binding, % at 3.98 µM. CHO-S Gal4-NCOR/VP16-NR2E3 two-hybrid, luciferase. Q9Y5X4;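 active = inhibition above the mean of all tested compounds plus 3 SD, cut at about 70% in these data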;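 also: 0% = DMSO with NR2E3 transfected cells and 100% = cells lacking NR2E3 construct; higher means lower luciferase signal from less NR2E3 corepressor binding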
FXN GAA850 act: activators of GAA850 frataxin (FXN) promoter | 0.56% of 360,000 active | HEK293 lucGAA850 FXN promoter luciferase reporter, 24 h; percent of 10 µM SAHA response | activation, % at 6 µM;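 active = activation above the average of all compounds screened plus 3 SD, cutoff fixed separately per campaign, cut at about 7.5% in these data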;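 also: 0% = DMSO wells and 100% = 10 µM SAHA wells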
GAA30 counter: activates GAA30 frataxin promoter, counter-screen for GAA850 activators; shares compounds with FXN GAA850 act; HEK293 lucGAA30 FXN promoter luciferase, 24 h; DMSO = 0%, 5 µM ipriflavone = 100%; activation, % at 6 µM; 66% of 1,900 active;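 active = mean activation above the mean of solvent-only control wells plus 3 SD, cut at about 22% in these data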;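 also: counterscreen of GAA850 promoter hits where activity marks nonselective or luminescence artifacts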
GAA850 confirm: confirmation of GAA850 frataxin (FXN) promoter activators | shares compounds with FXN GAA850 act | HEK293 lucGAA850 FXN promoter luciferase reporter, 24 h; 100% = activation by SAHA | activation, % at 6 µM | 86% of 1,900 active;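 active = mean activation above a set limit taken from the primary screen, cut at about 8% in these data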;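 also: 0% = DMSO wells and 100% = 10 µM SAHA wells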
Numbers without * were called inactive; i = inactive; ? = inconclusive; . = no result shown; + = active, no number. Rows were chosen to be rich in hits. Some 2% of all compounds tested hit in one or more screens of this group.

SMILES | NR2E3 ag-1 | Myeloid diff MLP | T cell HTS | NR2E3 ag-2 | FXN GAA850 act | GAA30 counter | GAA850 confirm
O=C(NCc1ccccc1)C(c1cc2ccccc2o1)n1c(=O)c(-c2cc3ccccc3[nH]2)nc2ccccc21 (stereo not given) | . | i | . | . | . | . | .
Cc1nc2ccccc2c(=O)n1NC(=O)Cc1ccc(Br)cc1 | 2.9 | i | 112.2 | -0.5 | -3.3 | . | .
O=C(Nc1ccc(N2CCCC2)c(Cl)c1)c1ccc([N+](=O)[O-])o1 | . | ? | . | 18.2 | 17.9* | 117.7* | 69.9*
COc1cc(/C=N/Nc2nc3ccccc3s2)ccc1OC(=O)c1ccccc1F | 0.4 | i | i | -55.5 | 9.3* | 118.4* | 40.9*
O=C(Nc1ccc(N2CCCCC2)cc1)c1ccc([N+](=O)[O-])o1 | 1.1 | ? | 258.3 | 3.6 | 12.8* | 114.2* | 67.4*
CCC1(CC)C(=O)N(c2ccccc2)C(=N)N(c2ccccc2)C1=O | . | i | . | 14.5 | -1.4 | . | .
COc1nc(NCCO)nc(Nc2ccccc2F)n1 | 4.4 | i | 182.0 | -37.4 | 14.1* | 86.3* | 24.7*
O=C(C=C=Nc1ccccc1)C(=O)N=C=Cc1ccccc1 | -0.6 | ? | 120.8 | -8.6 | 8.7* | 27.1* | 29.2*
C/C=C/c1ccc(OCCCCN(C)Cc2ccccc2)c(OC)c1 | 2.1 | i | 356.8 | -10.3 | 9.5* | 16.2 | 13.2*
COc1ccccc1C(=O)C1Nc2ccccc2-c2nnc(SC)nc2O1 (stereo not given) | 0.2 | i | 663.8 | -35.3 | 8.8* | 15.8 | 5.5
Cc1ccc(NC(=O)c2ccc([N+](=O)[O-])o2)cc1C | 0.7 | . | 183.3 | 34.0 | 7.7* | 56.1* | 35.0*
CC(=NNC(=S)N(Cc1ccccn1)Cc1ccccn1)c1cnccn1 | . | ? | . | -24.2 | 11.9* | -115.7 | -32.6
N#Cc1c(N)nc(SCc2ccncc2)c(C#N)c1-c1cccs1 | -1.9 | i | 269.8 | 4.5 | 9.9* | -8.2 | 6.1
COc1ccc(-c2cc3nc(NCCNC(C)=O)n(C)c(=O)c3s2)c(C)c1 | . | i | . | -32.7 | 2.6 | . | .
Clc1ccccc1/C=N/NC1=Nc2cccc3cccc1c23 | -3.0 | i | 286.3 | -118.0 | 9.7* | 83.9* | 39.4*
O=C(NCc1nnnn1-c1ccc(F)cc1)c1ccc2ccccc2c1 | . | i | . | 17.3 | -2.0 | . | .
CCn1c(-c2ccccc2)csc1=Nc1ccc(O)cc1 | 1.8 | + | 236.8 | -82.2 | 9.3* | 99.4* | 36.7*
O=C(CC[C@H]1O[C@@H](n2ccc(=O)[nH]c2=O)[C@H](O)[C@@H]1O)NCC1CCCO1 (stereo not given in full) | . | i | . | -8.8 | . | . | .
C=CCNCCCCOc1ccc(OCc2ccccc2)cc1 | 1.9 | i | 522.9 | -25.3 | 9.1* | 102.1* | 49.0*
CCS(=O)(=O)Nc1cc(-c2nc3cccnc3s2)ccc1C | 3.2 | i | 87.4 | -73.1 | 7.9* | 116.5* | 34.5*
COc1cc(F)ccc1-c1csc(C(O)c2ccc(F)c(F)c2)n1 (stereo not given) | . | i | . | -52.2 | 1.8 | . | .
O=C(c1ccc(S(=O)(=O)N2CCOCC2)cc1)N1CCN(c2ccccc2F)CC1 | -2.2 | i | 444.7 | -0.5 | 0.4 | . | .
Cc1ccc2nc(N/N=C/c3ccco3)cc(C)c2c1 | 0.9 | i | 331.6 | -100.7 | 8.2* | 103.8* | 43.9*
COc1ccc([C@H]2CC(=O)C[C@@H](CCn3cc(C(C)C)nn3)O2)cc1 | . | i | . | -13.9 | . | . | .
Cc1cccc(NC(=O)Nc2ccc(C#N)cc2)n1 | -1.9 | ? | 725.4 | 14.1 | 20.5* | 102.7* | 105.4*
SMILES | NR2E3 ag-1 | Myeloid diff MLP | T cell HTS | NR2E3 ag-2 | FXN GAA850 act | GAA30 counter | GAA850 confirm
COc1ccc(C2CC(C(F)(F)F)n3ncc(C(=O)O)c3N2)cc1OC (stereo not given) | 1.2 | i | 155.7 | -20.2 | 4.0 | . | .
Nc1ncnc2c1ncn2[C@@H]1O[C@H](C(=O)NCC2CCN(Cc3ccccc3)CC2)[C@@H](O)[C@H]1O | . | i | . | -3.3 | . | . | .
CCCCCCCCN1CC(Cc2cc3ccccc3c3ccccc23)N(c2ccccc2)c2ccccc2C1=O (stereo not given) | . | i | . | . | . | . | .
O=C(NCc1ccco1)c1ccc(Cn2c(=O)c3ccccc3n(Cc3ccc(Cl)cc3)c2=O)cc1 | 1.1 | i | 197.9 | -13.4 | 13.9* | 22.1* | 14.0*
O=C(NCCc1ccc(O)c(O)c1)C1COc2ccccc2O1 (stereo not given) | 2.8 | i | 168.6 | -15.6 | 8.8* | 21.8 | 18.4*
COc1ccc(Cn2nnnc2C(c2cc3cc(C)cc(C)c3[nH]c2=O)N2CCOCC2)cc1 (stereo not given) | -1.4 | i | 302.5 | 3.0 | 8.1* | 10.6 | 7.0
COc1ccc(Cn2nnnc2CN2CCC(O)(c3ccccc3F)CC2)cc1 | 5.2 | i | 151.1 | -4.2 | 0.2 | . | .
Nc1c(C=C2C=CC(=O)C=C2)c(=O)nc2snc(SCc3ccccc3)n12 | 4.1 | i | 418.9 | -59.5 | 7.7* | 58.9* | 15.2*
COc1ccc(OC)c2sc(N3CCN(c4ccccc4)CC3)nc12 | -0.1 | i | 243.2 | -9.0 | 8.8* | 39.2* | 17.3*
S=c1[nH]nc(-c2cc(-c3ccccc3)n[nH]2)n1/N=C/C(Br)=C/c1ccccc1 | -0.2 | . | 436.9 | 0.4 | 12.2* | -41.8 | 26.2*
CN1/C(=C/C(=O)c2nc(S(C)(=O)=O)ncc2Cl)C(C)(C)c2ccccc21 | 0.1 | . | 573.8 | -20.2 | 9.8* | -108.9 | -19.1
CN1CCN(C(=O)c2ccc(-c3ccc(F)c(F)c3)c3ccoc23)CC1 | . | i | . | 8.7 | 2.5 | . | .
O=C(COC(=O)Cc1c(F)cccc1Cl)NCc1ccc2c(c1)OCO2 | . | i | 368.5 | 0.9 | 0.3 | . | .
Cc1nnc(SC(C)C(=O)NCC2CCCO2)n1-c1ccccc1 (stereo not given) | 1.0 | i | 362.0 | -1.6 | -2.4 | . | .
COc1cc(OC)cc(C(=O)Oc2ccc(/C=N/Nc3nc4ccccc4s3)cc2OC)c1 | 1.2 | i | 222.3 | -132.1 | 8.0* | 116.5* | 36.1*
Cc1ccc(NC(=O)CCc2nnc3ccc(N4CCOCC4)nn23)cc1C | 6.2 | i | 566.3 | -7.2 | 12.9* | 11.0 | 3.2
CC(=Nc1ccc(Br)cc1)c1sc2ccccc2c1O | -2.9 | i | 59.3 | -104.2 | 7.9* | 116.0* | 36.2*
Oc1cccc(/C=N/N=C/c2cccc(O)c2O)c1O | 2.3 | i | 264.6 | -16.4 | 8.9* | 37.2* | 17.8*
